10 molecules from ChEMBL document CHEMBL1148884, “Radioiodinated aza-diphenylacetylenes as potential SPECT imaging agents for beta-amyloid plaque detection” (Bioorg Med Chem Lett, 2007) can be followed below.

Data set [1] is described as follows: Lipophilicity, log P of the compound. Conditions: octanol/water. Format: physicochemical.
Data set [2] has as its target Amyloid-beta precursor protein (Homo sapiens, UniProt P05067). The experiment in a line: Displacement of [125I]IMPY from beta amyloid plaque in human brain homogenates. In kind it is tissue-based. Put shortly:
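Competition binding with [125I]IMPY as radioligand on homogenates from postmortem Alzheimer's disease brain tissue. Non-radioactive ligands compete for plaque binding, and Ki is derived from the competition. Each value was determined three times with duplicate samples in each measurement, reported as mean ± SEM.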
A general note: In a radioligand displacement assay an active substance lowers the binding of a labelled ligand.

SMILES strings stand for the structures.

Chain of Amyloid-beta precursor protein (P05067 whole entry): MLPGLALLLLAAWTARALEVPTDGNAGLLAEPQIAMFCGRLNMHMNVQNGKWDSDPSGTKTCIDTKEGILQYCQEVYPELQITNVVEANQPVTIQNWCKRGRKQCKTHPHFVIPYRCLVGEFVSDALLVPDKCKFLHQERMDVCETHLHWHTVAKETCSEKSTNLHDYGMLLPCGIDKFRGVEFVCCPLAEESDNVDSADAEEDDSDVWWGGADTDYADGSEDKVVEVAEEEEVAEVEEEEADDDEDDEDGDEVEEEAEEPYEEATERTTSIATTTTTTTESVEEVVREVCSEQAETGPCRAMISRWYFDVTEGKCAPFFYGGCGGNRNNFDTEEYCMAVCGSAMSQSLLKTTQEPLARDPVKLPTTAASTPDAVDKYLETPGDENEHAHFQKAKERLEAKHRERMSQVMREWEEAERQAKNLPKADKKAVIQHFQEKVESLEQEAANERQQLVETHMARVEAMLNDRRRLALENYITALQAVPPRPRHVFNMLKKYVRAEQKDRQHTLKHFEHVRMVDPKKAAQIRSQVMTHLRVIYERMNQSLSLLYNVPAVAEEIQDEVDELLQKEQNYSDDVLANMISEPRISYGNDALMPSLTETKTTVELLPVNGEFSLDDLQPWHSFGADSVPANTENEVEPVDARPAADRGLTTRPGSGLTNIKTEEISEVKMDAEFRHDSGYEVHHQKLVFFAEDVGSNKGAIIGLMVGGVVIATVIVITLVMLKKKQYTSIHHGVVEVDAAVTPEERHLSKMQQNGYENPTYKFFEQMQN

In general, logP refers to a log measure of how a compound divides between an organic and an aqueous phase. A higher logP goes with higher lipophilicity. `CN(C)c1ccc(C#Cc2cnc(OCCOCCOCCF)c([125I])c2)cc1`: in data set [1], the logP is 2.6. Same read-out and setting: next, `CN(C)c1ccc(C#Cc2cnc(OCCO)c([125I])c2)cc1`: 2.8. Broadly, the Ki is the equilibrium dissociation constant of an inhibitor or competing ligand from its target. A low value points to tighter binding. Regarding `CN(C)c1ccc(C#Cc2cnc(OCCOCCOCCF)c(I)c2)cc1`, the affinity in data set [2], expressed as Ki, was 16.8 nM.

Regarding `CN(C)c1ccc(C#Cc2cnc(OCCO)c(I)c2)cc1`, affinity in data set [2] was put at a Ki of 9.2 nM. This Ki is about 1.8-fold lower than that of the molecule before. The same measure, in the same setting: next, `CN(C)c1ccc(C#Cc2cnc(OCCO)c(Br)c2)cc1`: 6.7 nM; `CNc1ccc(C#Cc2cnc(OCCOCCOCCF)c(Br)c2)cc1`: 13.1 nM; `CNc1ccc(C#Cc2cnc(OCCO)c(Br)c2)cc1`: 1.6 nM. Still for that read-out and setting: the same measure for `CNc1ccc(C#Cc2cnc(OCCO)c(I)c2)cc1`: 12.5 nM; for `OCCOc1ncc(C#Cc2ccc(O)cc2)cc1I`: 6.2 nM; for `CN(C)c1ccc(C#Cc2cnc(OCCOCCOCCF)c(Br)c2)cc1`: 11.2 nM.
